ChEMBL document CHEMBL5260840 (J Med Chem, 2019)

Experiments:
[1] = target: T1, DDB1- and CUL4-associated factor 15/Bromodomain-containing protein 9 (Homo sapiens) (UniProt Q9H8M2+Q66K64); test: PROTAC activity at DCAF15/BRD9 in human HeLa cells assessed as remaining BRD9 protein level at 1 uM incubated for 4 hrs by Western blot analysis relative to control; assay type: cell-based
[2] = target: T1, DDB1- and CUL4-associated factor 15/Bromodomain-containing protein 9 (Homo sapiens); test: PROTAC activity at DCAF15/BRD9 in human HeLa cells assessed as remaining BRD9 protein level at 1 uM incubated for 16 hrs by Western blot analysis relative to control; assay type: cell-based
[3] = target: T2, DDB1- and CUL4-associated factor 15/Bromodomain-containing protein 7 (Homo sapiens) (UniProt Q9NPI1+Q66K64); test: PROTAC activity at DCAF15/BRD7 in human HeLa cells assessed as remaining BRD7 protein level at 1 uM incubated for 4 hrs by Western blot analysis relative to control; assay type: cell-based
T2 sequence (Q66K64 whole entry, looked up): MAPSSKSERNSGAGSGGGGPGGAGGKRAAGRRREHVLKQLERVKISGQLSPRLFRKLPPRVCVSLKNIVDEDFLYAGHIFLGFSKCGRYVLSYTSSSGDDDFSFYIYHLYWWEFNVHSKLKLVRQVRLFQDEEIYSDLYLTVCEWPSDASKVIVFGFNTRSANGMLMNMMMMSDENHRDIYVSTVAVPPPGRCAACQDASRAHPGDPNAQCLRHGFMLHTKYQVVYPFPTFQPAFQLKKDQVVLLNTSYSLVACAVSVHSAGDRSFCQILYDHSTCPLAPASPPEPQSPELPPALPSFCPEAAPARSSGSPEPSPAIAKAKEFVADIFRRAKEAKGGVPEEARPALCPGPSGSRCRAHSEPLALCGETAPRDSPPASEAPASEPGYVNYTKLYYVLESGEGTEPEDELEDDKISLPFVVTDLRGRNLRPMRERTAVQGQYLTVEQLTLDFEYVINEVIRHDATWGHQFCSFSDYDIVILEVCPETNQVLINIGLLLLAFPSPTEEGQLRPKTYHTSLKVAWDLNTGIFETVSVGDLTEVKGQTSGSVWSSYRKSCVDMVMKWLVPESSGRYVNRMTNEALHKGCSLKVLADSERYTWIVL
T2 sequence (Q9NPI1 whole entry, looked up): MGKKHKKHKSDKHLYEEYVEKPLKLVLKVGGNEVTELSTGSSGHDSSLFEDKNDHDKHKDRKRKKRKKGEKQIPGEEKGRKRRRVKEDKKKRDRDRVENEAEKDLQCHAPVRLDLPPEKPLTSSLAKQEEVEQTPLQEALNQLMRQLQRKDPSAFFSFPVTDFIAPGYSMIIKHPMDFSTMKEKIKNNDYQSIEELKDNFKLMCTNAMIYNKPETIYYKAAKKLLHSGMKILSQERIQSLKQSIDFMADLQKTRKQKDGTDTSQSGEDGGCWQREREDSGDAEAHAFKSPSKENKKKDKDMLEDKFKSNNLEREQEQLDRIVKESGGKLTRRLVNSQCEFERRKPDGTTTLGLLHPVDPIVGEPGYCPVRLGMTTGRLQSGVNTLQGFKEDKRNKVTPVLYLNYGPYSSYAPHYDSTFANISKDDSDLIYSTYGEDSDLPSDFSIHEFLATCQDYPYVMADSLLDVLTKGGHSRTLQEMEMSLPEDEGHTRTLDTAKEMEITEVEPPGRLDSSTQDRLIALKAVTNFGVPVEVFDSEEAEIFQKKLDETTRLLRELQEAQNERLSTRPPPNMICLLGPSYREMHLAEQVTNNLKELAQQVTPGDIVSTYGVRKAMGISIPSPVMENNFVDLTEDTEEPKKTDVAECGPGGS

[4] = target: T2, DDB1- and CUL4-associated factor 15/Bromodomain-containing protein 7 (Homo sapiens); test: PROTAC activity at DCAF15/BRD7 in human HeLa cells assessed as remaining BRD7 protein level at 1 uM incubated for 16 hrs by Western blot analysis relative to control; assay type: cell-based
[5] = target: T3, von Hippel-Lindau disease tumor suppressor/Bromodomain-containing protein 9 (Homo sapiens) (UniProt Q9H8M2+P40337); test: PROTAC activity at VHL/BRD9 in human HeLa cells assessed as remaining BRD9 protein level at 1 uM incubated for 16 hrs by Western blot analysis relative to control; assay type: cell-based
T3 sequence (P40337 whole entry, looked up, one chain of several): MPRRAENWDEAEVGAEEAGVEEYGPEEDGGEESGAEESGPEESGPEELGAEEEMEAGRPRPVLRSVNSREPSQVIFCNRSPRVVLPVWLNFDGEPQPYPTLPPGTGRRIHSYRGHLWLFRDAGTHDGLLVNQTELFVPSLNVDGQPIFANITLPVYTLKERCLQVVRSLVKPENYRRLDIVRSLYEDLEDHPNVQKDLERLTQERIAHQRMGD
How it was run: (§1)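 HeLa cells treated with compound for the stated time before harvest; BRD9, BRD7 and β-actin detected by Western blot with β-actin loading control; band intensities quantified.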

[6] = target: T4, von Hippel-Lindau disease tumor suppressor/Bromodomain-containing protein 7 (Homo sapiens) (UniProt Q9NPI1+P40337); test: PROTAC activity at VHL/BRD7 in human HeLa cells assessed as remaining BRD7 protein level at 1 uM incubated for 4 hrs by Western blot analysis relative to control; assay type: cell-based
T4 sequence (P40337 whole entry, looked up): as the sequence (P40337 whole entry, looked up, one chain of several) above
T4 sequence (Q9NPI1 whole entry, looked up): as the sequence (Q9NPI1 whole entry, looked up) above

[7] = target: T4, von Hippel-Lindau disease tumor suppressor/Bromodomain-containing protein 7 (Homo sapiens); test: PROTAC activity at VHL/BRD7 in human HeLa cells assessed as remaining BRD7 protein level at 1 uM incubated for 16 hrs by Western blot analysis relative to control; assay type: cell-based
[8] = target: T4, von Hippel-Lindau disease tumor suppressor/Bromodomain-containing protein 7 (Homo sapiens); test: PROTAC activity at VHL/BRD7 in human HeLa cells assessed as protein degradation at 1 uM incubated for 4 hrs by Western blot analysis relative to control; assay type: cell-based
[9] = target: T3, von Hippel-Lindau disease tumor suppressor/Bromodomain-containing protein 9 (Homo sapiens); test: PROTAC activity at VHL/BRD9 in human HeLa cells assessed as protein degradation at 1 uM incubated for 4 hrs by Western blot analysis relative to control; assay type: cell-based; how it was run: as §1
[10] = target: T4, von Hippel-Lindau disease tumor suppressor/Bromodomain-containing protein 7 (Homo sapiens); test: PROTAC activity at VHL/BRD7 in human HeLa cells assessed as protein degradation at 1 uM incubated for 16 hrs by Western blot analysis relative to control; assay type: cell-based
[11] = target: T3, von Hippel-Lindau disease tumor suppressor/Bromodomain-containing protein 9 (Homo sapiens); test: PROTAC activity at VHL/BRD9 in human HeLa cells assessed as protein degradation at 1 uM incubated for 16 hrs by Western blot analysis relative to control; assay type: cell-based; how it was run: as §1
[12] = target: T5, Bromodomain-containing protein 9 (Homo sapiens) (UniProt Q9H8M2); test: Binding affinity to 6His-tagged human BRD9 bromodomain (134 to 239 residues) expressed in Escherichia coli BL21 (DE3) cells assessed as change in enthalpy by ITC analysis
T5 sequence (whole entry): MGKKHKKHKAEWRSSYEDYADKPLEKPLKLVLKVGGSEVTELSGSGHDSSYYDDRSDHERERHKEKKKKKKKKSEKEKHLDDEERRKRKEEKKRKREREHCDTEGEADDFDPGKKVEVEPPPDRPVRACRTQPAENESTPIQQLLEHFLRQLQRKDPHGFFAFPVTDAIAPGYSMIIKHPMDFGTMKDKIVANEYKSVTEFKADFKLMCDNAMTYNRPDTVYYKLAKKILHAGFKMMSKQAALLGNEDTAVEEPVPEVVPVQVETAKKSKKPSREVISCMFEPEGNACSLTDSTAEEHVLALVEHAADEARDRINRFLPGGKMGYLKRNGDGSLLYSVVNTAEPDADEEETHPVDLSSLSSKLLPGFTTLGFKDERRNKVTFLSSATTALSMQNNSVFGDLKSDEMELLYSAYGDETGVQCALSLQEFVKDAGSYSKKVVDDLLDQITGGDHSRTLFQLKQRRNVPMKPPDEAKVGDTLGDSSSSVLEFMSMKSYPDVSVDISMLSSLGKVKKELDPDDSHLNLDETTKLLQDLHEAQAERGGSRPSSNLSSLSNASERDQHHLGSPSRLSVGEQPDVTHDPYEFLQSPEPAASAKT

[13] = target: T5, Bromodomain-containing protein 9 (Homo sapiens); test: Binding affinity to 6His-tagged human BRD9 bromodomain (134 to 239 residues) expressed in Escherichia coli BL21 (DE3) cells assessed as gibbs free energy change by ITC analysis
[14] = target: T5, Bromodomain-containing protein 9 (Homo sapiens); test: Binding affinity to 6His-tagged human BRD9 bromodomain (134 to 239 residues) expressed in Escherichia coli BL21 (DE3) cells assessed as change in entropy by ITC analysis
[15] = target: T6, Von Hippel-Lindau disease tumor suppressor/Elongin B/Elongin C (Homo sapiens) (UniProt P40337+Q15370+Q15369); test: Binding affinity to 6His-tagged human VHL/ElonginC/ElonginB expressed in Escherichia coli BL21 (DE3) cells assessed as change in enthalpy by ITC analysis
T6 sequence (P40337 whole entry, looked up): as the sequence (P40337 whole entry, looked up, one chain of several) above
T6 sequence (Q15369 whole entry, looked up): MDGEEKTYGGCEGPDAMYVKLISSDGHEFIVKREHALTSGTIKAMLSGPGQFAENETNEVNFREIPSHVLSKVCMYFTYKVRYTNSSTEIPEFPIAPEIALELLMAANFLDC
T6 sequence (Q15370 whole entry, looked up): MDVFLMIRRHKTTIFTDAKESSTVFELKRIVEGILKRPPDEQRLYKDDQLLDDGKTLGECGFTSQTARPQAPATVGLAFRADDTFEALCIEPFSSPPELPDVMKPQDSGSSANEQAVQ

[16] = target: T6, Von Hippel-Lindau disease tumor suppressor/Elongin B/Elongin C (Homo sapiens); test: Binding affinity to 6His-tagged human VHL/ElonginC/ElonginB expressed in Escherichia coli BL21 (DE3) cells assessed as change in entropy by ITC analysis
[17] = target: T6, Von Hippel-Lindau disease tumor suppressor/Elongin B/Elongin C (Homo sapiens); test: Negative co-operative binding affinity to 6His-tagged human VHL/ElonginC/ElonginB expressed in Escherichia coli BL21 (DE3) cells assessed as change in enthalpy in the presence of BRD9-BD as complex with compound by ITC analysis
[18] = target: T6, Von Hippel-Lindau disease tumor suppressor/Elongin B/Elongin C (Homo sapiens); test: Negative co-operative binding affinity to 6His-tagged human VHL/ElonginC/ElonginB expressed in Escherichia coli BL21 (DE3) cells assessed as change in entropy in the presence of BRD9-BD as complex with compound by ITC analysis
[19] = target: T6, Von Hippel-Lindau disease tumor suppressor/Elongin B/Elongin C (Homo sapiens); test: Negative co-operative binding affinity to 6His-tagged human VHL/ElonginC/ElonginB expressed in Escherichia coli BL21 (DE3) cells assessed as total gibb's free energy change in the presence of BRD9-BD as complex with compound by ITC analysis
[20] = target: T6, Von Hippel-Lindau disease tumor suppressor/Elongin B/Elongin C (Homo sapiens); test: Co-operative binding affinity to 6His-tagged human VHL/ElonginC/ElonginB expressed in Escherichia coli BL21 (DE3) cells assessed as maximal intensity in the presence of BRD9-BD as complex with compound incubated for 1 hrs by AlphaLISA proximity assay

T1 sequence (Q66K64 whole entry, looked up, one chain of several): as the sequence (Q66K64 whole entry, looked up) above

Activity [1] | Activity [2] | Activity [3] | Activity [4] | Activity [5] | Activity [6] | Activity [7] | Activity [8] | Activity [9] | Activity [10] | Activity [11] | deltaH [12] | deltaG [13] | -TdeltaS [14] | deltaH [15] | -TdeltaS [16] | deltaH [17] | -TdeltaS [18] | deltaG [19] | Activity [20] | Structure (SMILES)
126% | 86% | 81% | 86% | – | – | – | – | – | – | – | – | – | – | – | – | – | – | – | – | COc1cc(-c2cn(C)c(=O)c3cnccc23)cc(OC)c1CN1CCN(CCOCCOCCOCCOCC(=O)NCc2ccc(S(=O)(=O)Nc3cccc4c(Cl)c[nH]c34)cc2)CC1
– | – | – | – | 70% | 68% | 83% | 20% | 20% | 30% | 30% | -12.5 kcal/mol | -10.7 kcal/mol | 1.8 kcal/mol | -15.2 kcal/mol | 4.9 kcal/mol | -6.4 kcal/mol | -3.3 kcal/mol | -20.4 kcal/mol | 1 10^6No_unit | COc1cc(-c2cn(C)c(=O)c3cnccc23)cc(OC)c1CN1CCN(CCOCCOCC(=O)N[C@H](C(=O)N2C[C@H](O)C[C@H]2C(=O)NCc2ccc(-c3scnc3C)cc2)C(C)(C)C)CC1
